Laboratory results taken from ChEMBL document CHEMBL1649446, “Comparative antipneumococcal activities of sulopenem and other drugs” (2009).
Values after ≈ are worked out from the molar mass of the structure shown.

What was measured:
Assay type in all cases: functional
Streptococcus pneumoniae [1] = assay: Antimicrobial activity against Streptococcus pneumoniae 2 by time-kill analysis
Summary of the method: (§1)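 Time-kill in cation-adjusted Mueller-Hinton broth with 5% lysed horse blood; inocula 5 × 105 to 5 × 10^6 CFU/ml; drugs at MIC, 2× and 4× MIC; 35°C shaking water bath; viable counts at 0, 3, 6, 12, 24 h. Bactericidal = ≥3 log10 CFU/ml (99.9%) drop from original inoculum; 90%/99%/99.9% killing scored per strain.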

Streptococcus pneumoniae [2] = assay: Antimicrobial activity against Streptococcus pneumoniae 5 by time-kill analysis
Summary of the method: as §1, with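 “12 and” for “12,”, “if” for “=”, “reduction” for “drop”, “90% and 99%” for “90%/99%/99.9%”, “also scored.” for “scored per strain.”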

Streptococcus pneumoniae [3] = assay: Antimicrobial activity against Streptococcus pneumoniae 6 by time-kill analysis; summary of the method: as §1
Streptococcus pneumoniae [4] = assay: Antimicrobial activity against Streptococcus pneumoniae 7 by time-kill analysis; summary of the method: as §1
Streptococcus pneumoniae [5] = assay: Antimicrobial activity against Streptococcus pneumoniae 10 by time-kill analysis; summary of the method: as §1
Streptococcus pneumoniae [6] = assay: Antimicrobial activity against Streptococcus pneumoniae 1 by time-kill analysis
Summary of the method: as §1, with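 “12 and” for “12,”, “if” for “=”, “reduction” for “drop”, “90% and 99%” for “90%/99%/99.9%”, “also scored.” for “scored per strain.”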

Streptococcus pneumoniae [7] = assay: Antimicrobial activity against Streptococcus pneumoniae 11 by time-kill analysis; summary of the method: as §1
Streptococcus pneumoniae [8] = assay: Antimicrobial activity against Streptococcus pneumoniae 8 by time-kill analysis; summary of the method: as §1
Streptococcus pneumoniae [9] = assay: Antimicrobial activity against Streptococcus pneumoniae 12 by time-kill analysis; summary of the method: as §1
Streptococcus pneumoniae [10] = assay: Antimicrobial activity against Streptococcus pneumoniae 4 by time-kill analysis; summary of the method: as §1
Streptococcus pneumoniae [11] = assay: Antimicrobial activity against Streptococcus pneumoniae 9 by time-kill analysis
Summary of the method: as §1, with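 “12 and” for “12,”, “if” for “=”, “reduction” for “drop”, “90% and 99%” for “90%/99%/99.9%”, “also scored.” for “scored per strain.”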

Streptococcus pneumoniae [12] = assay: Antimicrobial activity against Streptococcus pneumoniae 3 by time-kill analysis; summary of the method: as §1
Streptococcus pneumoniae [13] = assay: Antimicrobial activity against Streptococcus pneumoniae isolate 3587 by agar dilution method
Streptococcus pneumoniae [14] = assay: Antimicrobial activity against Streptococcus pneumoniae isolate 1394 by agar dilution method
Streptococcus pneumoniae [15] = assay: Antimicrobial activity against Streptococcus pneumoniae isolate 3681 by agar dilution method
Summary of the method: (§2)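 Agar dilution MIC on Mueller-Hinton agar with 5% sheep blood, inocula 10^4 CFU/spot; amoxicillin-clavulanate combined 1:2; S. pneumoniae ATCC 49619 quality control each run.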

Streptococcus pneumoniae [16] = assay: Antimicrobial activity against penicillin-resistant Streptococcus pneumoniae by agar dilution method; summary of the method: as §2
Streptococcus pneumoniae [17] = assay: Antimicrobial activity against Streptococcus pneumoniae isolate 3412 by agar dilution method; summary of the method: as §2
Streptococcus pneumoniae [18] = assay: Antimicrobial activity against Streptococcus pneumoniae isolate 1424 by agar dilution method; summary of the method: as §2
Streptococcus pneumoniae [19] = assay: Antimicrobial activity against Streptococcus pneumoniae isolate 3455 by agar dilution method
Streptococcus pneumoniae [20] = assay: Antimicrobial activity against Streptococcus pneumoniae isolate 4755 by agar dilution method; summary of the method: as §2
Streptococcus pneumoniae [21] = assay: Antimicrobial activity against Streptococcus pneumoniae isolate 2688 by agar dilution method; summary of the method: as §2
Streptococcus pneumoniae [22] = assay: Antimicrobial activity against Streptococcus pneumoniae isolate 3263 by agar dilution method
Streptococcus pneumoniae [23] = assay: Antimicrobial activity against Streptococcus pneumoniae 19A by agar dilution method; summary of the method: as §2
Streptococcus pneumoniae [24] = assay: Antimicrobial activity against Streptococcus pneumoniae isolate 2617 by agar dilution method; summary of the method: as §2
Streptococcus pneumoniae [25] = assay: Antimicrobial activity against Streptococcus pneumoniae isolate 1397 by agar dilution method; summary of the method: as §2
Streptococcus pneumoniae [26] = assay: Antimicrobial activity against Streptococcus pneumoniae isolate 3791 by agar dilution method; summary of the method: as §2
Streptococcus pneumoniae [27] = assay: Antimicrobial activity against Streptococcus pneumoniae isolate 1055 by agar dilution method
Streptococcus pneumoniae [28] = assay: Antimicrobial activity against Streptococcus pneumoniae isolate 1147 by agar dilution method; summary of the method: as §2
Streptococcus pneumoniae [29] = assay: Antimicrobial activity against Streptococcus pneumoniae isolate 3481 by agar dilution method; summary of the method: as §2
Streptococcus pneumoniae [30] = assay: Antimicrobial activity against Streptococcus pneumoniae isolate 33 by agar dilution method; summary of the method: as §2
Streptococcus pneumoniae [31] = assay: Antimicrobial activity against Streptococcus pneumoniae isolate 24 by agar dilution method
Streptococcus pneumoniae [32] = assay: Antimicrobial activity against Streptococcus pneumoniae isolate 1564 by agar dilution method
Streptococcus pneumoniae [33] = assay: Antimicrobial activity against Streptococcus pneumoniae isolate 3275 by agar dilution method; summary of the method: as §2
Streptococcus pneumoniae [34] = assay: Antimicrobial activity against Streptococcus pneumoniae isolate 1146 by agar dilution method; summary of the method: as §2
Streptococcus pneumoniae [35] = assay: Antimicrobial activity against Streptococcus pneumoniae isolate 1384 by agar dilution method; summary of the method: as §2
Streptococcus pneumoniae [36] = assay: Antimicrobial activity against Streptococcus pneumoniae isolate 3260 by agar dilution method
Streptococcus pneumoniae [37] = assay: Antimicrobial activity against penicillin-intermediate Streptococcus pneumoniae by agar dilution method
Streptococcus pneumoniae [38] = assay: Antimicrobial activity against Streptococcus pneumoniae isolate 3346 by agar dilution method
Streptococcus pneumoniae [39] = assay: Antimicrobial activity against penicillin-susceptible Streptococcus pneumoniae by agar dilution method
Streptococcus pneumoniae [40] = assay: Antimicrobial activity against Streptococcus pneumoniae isolate 37 by agar dilution method; summary of the method: as §2
Streptococcus pneumoniae [41] = assay: Antimicrobial activity against Streptococcus pneumoniae isolate 3458 by agar dilution method
Streptococcus pneumoniae [42] = assay: Antimicrobial activity against Streptococcus pneumoniae isolate 2686 by agar dilution method; summary of the method: as §2
Streptococcus pneumoniae [43] = assay: Antimicrobial activity against Streptococcus pneumoniae isolate 3282 by agar dilution method
Streptococcus pneumoniae [44] = assay: Antimicrobial activity against Streptococcus pneumoniae isolate 3374 by agar dilution method; summary of the method: as §2
Streptococcus pneumoniae [45] = assay: Antimicrobial activity against Streptococcus pneumoniae isolate 2880 by agar dilution method; summary of the method: as §2
Streptococcus pneumoniae [46] = assay: Antimicrobial activity against Streptococcus pneumoniae isolate 4747 by agar dilution method; summary of the method: as §2
Streptococcus pneumoniae [47] = assay: Antimicrobial activity against Streptococcus pneumoniae isolate 2874 by agar dilution method; summary of the method: as §2

C[C@@H](O)[C@H]1C(=O)N2C(C(=O)O)=C(S[C@@H]3CN[C@H](C(=O)Nc4cccc(C(=O)O)c4)C3)[C@H](C)[C@H]12 [ERTAPENEM]
MIC (Streptococcus pneumoniae [1]): 0.03 µg/mL (≈ 0.0631 µM) | MIC (Streptococcus pneumoniae [2]): 4 µg/mL (≈ 8.41 µM) | MIC (Streptococcus pneumoniae [3]): 0.12 µg/mL (≈ 0.252 µM) | MIC (Streptococcus pneumoniae [4]): 2 µg/mL (≈ 4.21 µM) | MIC (Streptococcus pneumoniae [5]): 0.12 µg/mL (≈ 0.252 µM) | MIC (Streptococcus pneumoniae [6]): 0.03 µg/mL (≈ 0.0631 µM) | MIC (Streptococcus pneumoniae [7]): 2 µg/mL (≈ 4.21 µM) | MIC (Streptococcus pneumoniae [8]): 1 µg/mL (≈ 2.1 µM) | MIC (Streptococcus pneumoniae [9]): 0.5 µg/mL (≈ 1.05 µM) | MIC (Streptococcus pneumoniae [10]): 1 µg/mL (≈ 2.1 µM) | MIC (Streptococcus pneumoniae [11]): 0.12 µg/mL (≈ 0.252 µM) | MIC (Streptococcus pneumoniae [12]): 0.25 µg/mL (≈ 0.526 µM)

CC[C@H]1OC(=O)[C@H](C)[C@@H](O[C@H]2C[C@@](C)(OC)[C@@H](O)[C@H](C)O2)[C@H](C)[C@@H](O[C@@H]2O[C@H](C)C[C@H](N(C)C)[C@H]2O)[C@](C)(OC)C[C@@H](C)C(=O)[C@H](C)[C@@H](O)[C@]1(C)O [CLARITHROMYCIN]
MIC (Streptococcus pneumoniae [13]): > 64 µg/mL | MIC (Streptococcus pneumoniae [14]): 64 µg/mL (≈ 85.6 µM) | MIC (Streptococcus pneumoniae [15]): 0.03 µg/mL (≈ 0.0401 µM) | MIC50 (Streptococcus pneumoniae [16]): 0.06 µg/mL (≈ 0.0802 µM) | MIC (Streptococcus pneumoniae [17]): 32 µg/mL (≈ 42.8 µM) | MIC (Streptococcus pneumoniae [18]): 16 µg/mL (≈ 21.4 µM) | MIC (Streptococcus pneumoniae [19]): > 64 µg/mL | MIC (Streptococcus pneumoniae [20]): > 64 µg/mL | MIC (Streptococcus pneumoniae [21]): 32 µg/mL (≈ 42.8 µM) | MIC (Streptococcus pneumoniae [22]): > 64 µg/mL | MIC50 (Streptococcus pneumoniae [23]): > 64 µg/mL | MIC90 (Streptococcus pneumoniae [23]): > 64 µg/mL | MIC (Streptococcus pneumoniae [24]): 0.03 µg/mL (≈ 0.0401 µM) | MIC (Streptococcus pneumoniae [25]): 64 µg/mL (≈ 85.6 µM) | MIC (Streptococcus pneumoniae [26]): 32 µg/mL (≈ 42.8 µM) | MIC (Streptococcus pneumoniae [27]): 32 µg/mL (≈ 42.8 µM) | MIC (Streptococcus pneumoniae [28]): 1 µg/mL (≈ 1.34 µM) | MIC (Streptococcus pneumoniae [29]): > 64 µg/mL | MIC (Streptococcus pneumoniae [30]): 0.03 µg/mL (≈ 0.0401 µM) | MIC (Streptococcus pneumoniae [31]): > 64 µg/mL | MIC (Streptococcus pneumoniae [32]): 32 µg/mL (≈ 42.8 µM) | MIC (Streptococcus pneumoniae [33]): > 64 µg/mL | MIC (Streptococcus pneumoniae [34]): 2 µg/mL (≈ 2.67 µM) | MIC (Streptococcus pneumoniae [35]): 64 µg/mL (≈ 85.6 µM) | MIC (Streptococcus pneumoniae [36]): > 64 µg/mL | MIC50 (Streptococcus pneumoniae [37]): 1 µg/mL (≈ 1.34 µM) | MIC90 (Streptococcus pneumoniae [37]): > 64 µg/mL | MIC (Streptococcus pneumoniae [38]): > 64 µg/mL | MIC50 (Streptococcus pneumoniae [39]): 0.5 µg/mL (≈ 0.668 µM) | MIC90 (Streptococcus pneumoniae [39]): > 64 µg/mL | MIC (Streptococcus pneumoniae [40]): > 64 µg/mL | MIC (Streptococcus pneumoniae [41]): > 64 µg/mL | MIC (Streptococcus pneumoniae [42]): 16 µg/mL (≈ 21.4 µM) | MIC (Streptococcus pneumoniae [43]): > 64 µg/mL | MIC (Streptococcus pneumoniae [44]): 32 µg/mL (≈ 42.8 µM) | MIC (Streptococcus pneumoniae [45]): 8 µg/mL (≈ 10.7 µM) | MIC (Streptococcus pneumoniae [46]): 64 µg/mL (≈ 85.6 µM) | MIC (Streptococcus pneumoniae [47]): 32 µg/mL (≈ 42.8 µM)
